From ChEMBL document CHEMBL1938359, “Pyrrolo[1,2-b]pyridazines, pyrrolo[2,1-f]triazin-4(3H)-ones, and related compounds as novel corticotropin-releasing factor 1 (CRF₁) receptor antagonists” (Bioorg Med Chem, 2012)
Activity calls are given as the source filed them. The rule behind the calls is not given here.

Key:
[1] = molecular target: T1, Corticotropin-releasing factor receptor 1 (Homo sapiens, UniProt P34998); assay: Displacement of [125I]CRF from human CRF1 receptor expressed in CHO-K1 cells after 2 hrs by gamma counter; type: cell-based
T1 sequence (P34998 whole entry): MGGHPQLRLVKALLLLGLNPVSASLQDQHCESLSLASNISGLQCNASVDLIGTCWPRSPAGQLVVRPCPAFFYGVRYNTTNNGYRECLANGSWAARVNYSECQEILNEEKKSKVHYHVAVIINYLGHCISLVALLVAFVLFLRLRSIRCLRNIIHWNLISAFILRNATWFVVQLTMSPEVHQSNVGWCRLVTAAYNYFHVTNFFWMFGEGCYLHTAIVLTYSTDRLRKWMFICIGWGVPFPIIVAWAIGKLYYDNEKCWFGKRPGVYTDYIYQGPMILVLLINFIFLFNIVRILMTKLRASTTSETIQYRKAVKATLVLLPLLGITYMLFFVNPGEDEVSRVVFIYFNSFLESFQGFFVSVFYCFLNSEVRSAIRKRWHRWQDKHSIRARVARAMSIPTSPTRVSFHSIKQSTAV
How it was run: (§1)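 Crude membranes came from CRF1-expressing CHO-K1 cells, homogenized in 50 mmol/l Tris–HCl with 10 mmol/l MgCl2, 2 mmol/l EDTA and aprotinin, then spun at 10,000 g. Membranes were incubated 2 h at room temperature with 0.5 nmol/l 125I human/rat CRF (added solution) and test compound (1–10000 nmol/l). Bound ligand was separated by centrifugation and washed with PBS/0.01% Triton X-100, then counted by γ-counter. Nonspecific binding was defined with 1 µmol/l unlabeled CRF. IC50 was taken from concentration–response curves.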

[2] = molecular target: T1, Corticotropin-releasing factor receptor 1; assay: Antagonist activity at human CRF1 receptor expressed in CHO-K1 cells assessed as CRF-stimulated cAMP accumulation by enzyme immunoassay; type: functional, cell-based; details: read-out: EC50 (the source's name)
How it was run: (§2)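 CHO-K1 cells expressing CRF1 were seeded at 1 × 10^4 cells/well and incubated overnight, then washed twice with F-12. They were preincubated 10 min at 37 °C in F-12 containing 1 mmol/l IBMX. Test compound (1–10000 nmol/l) and 10 nmol/l CRF (final concentration not stated) were added, followed by 15 min at 37 °C. Cells were chilled and cAMP measured by enzyme immunoassay after blank subtraction. IC50 was taken from concentration–response curves.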

[3] = Half life in rat at 1 mg/kg, po; type: ADME, organism-based; design: dose 1 mg/kg, route oral; details: in vivo
How it was run: (§3)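 Fasted male rats received a single 1 mg/kg dose, either iv in saline with 30% HP-β-CD or po in saline with 0.5% MC (n = 4 each). Jugular blood was taken by heparinized syringe (iv: 2 min–72 h; po: 1–72 h) and spun to plasma stored at −70 °C. AUC, Cmax, Tmax, T1/2, Vss and CL were derived from plasma concentration–time courses. F = dose-normalized AUCpo/AUCiv × 100.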

[4] = Oral bioavailability in rat at 1 mg/kg; type: ADME, organism-based; details: in vivo; how it was run: as §3
[5] = AUC (infinity) in rat at 1 mg/kg, po; type: ADME, organism-based; design: time infinity, dose 1 mg/kg, route oral; details: plasma
How it was run: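 Fasted male rats dosed orally once at 1 mg/kg in saline with 0.5% MC (w/v). Heparinized jugular-vein blood was taken at 1, 2, 4, 6, 8, 24, 48 and 72 h. Plasma was obtained by centrifugation and kept at -70 °C. AUC came from the plasma concentration–time profile.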

[6] = Cmax in rat at 1 mg/kg, po; details: in vivo
[7] = molecular target: T2, Corticotropin-releasing factor receptor 1 (Rattus norvegicus, UniProt P35353); assay: Displacement of [125I]CRF from rat CRF1 receptor expressed in CHO-K1 cells after 2 hrs by gamma counter; type: cell-based; details: in the assay text read “in brain membranes” for “expressed in CHO-K1 cells”; how it was run: as §1
T2 sequence (P35353 whole entry): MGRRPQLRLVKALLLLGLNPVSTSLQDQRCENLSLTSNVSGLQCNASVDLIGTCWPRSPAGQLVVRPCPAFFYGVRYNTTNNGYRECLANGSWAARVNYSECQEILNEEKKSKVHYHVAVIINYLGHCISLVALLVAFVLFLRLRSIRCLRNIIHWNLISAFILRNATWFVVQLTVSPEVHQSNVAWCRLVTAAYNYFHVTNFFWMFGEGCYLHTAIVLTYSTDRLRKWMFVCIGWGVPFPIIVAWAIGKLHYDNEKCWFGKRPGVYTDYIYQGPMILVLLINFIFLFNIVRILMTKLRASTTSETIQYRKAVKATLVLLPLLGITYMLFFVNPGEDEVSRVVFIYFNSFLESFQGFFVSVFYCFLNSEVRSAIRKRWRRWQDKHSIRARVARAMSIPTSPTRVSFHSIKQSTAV

[8] = Tmax in rat at 1 mg/kg, po; type: ADME, organism-based; design: dose 1 mg/kg, route oral; details: in vivo; how it was run: as §3
[9] = Volume of distribution at steady state in rat at 1 mg/kg, iv; type: ADME, organism-based; design: dose 1 mg/kg, route intravenous; details: in vivo, read-out: Vdss; how it was run: as §3
[10] = molecular target: T2, Corticotropin-releasing factor receptor 1; assay: Antagonist activity at rat CRF1 receptor expressed in CHO-K1 cells assessed as CRF-stimulated cAMP accumulation by enzyme immunoassay; type: functional, cell-based; how it was run: as §2
[11] = Total clearance in rat at 1 mg/kg, iv; type: ADME, organism-based; design: dose 1 mg/kg, route intravenous; details: in vivo; how it was run: as §3
Rattus norvegicus [12] = assay: Anxiolytic activity against swin-stress-induced anxiety-like behavior in po dosed Sprague-Dawley rat assessed as increase in time spent in open arms after 1 hr by plus-maze test; type: functional, organism-based
How it was run: (§4)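 Male Sprague-Dawley rats (230–280 g) received oral vehicle (0.5% MC) or compound 1 h before testing. They were forced to swim 120 s in 22 ± 2 °C water (25 cm deep) and dried. Each rat was placed at the maze centre facing a closed arm and video-tracked for 5 min. Time in and entries into open arms were scored. Non-stressed controls were included. Data are mean ± S.E., with n=16 per group. Dunnett test versus vehicle.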

[13] = Half life in rat at 1 mg/kg, iv; type: ADME, organism-based; design: dose 1 mg/kg, route intravenous; details: in vivo; how it was run: as §3
[14] = AUC (infinity) in rat at 1 mg/kg, iv; type: ADME, organism-based; design: time infinity, dose 1 mg/kg, route intravenous; details: plasma
How it was run: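 Fasted male rats given a single 1 mg/kg intravenous dose in saline with 30% HP-β-CD (w/v). Heparinized jugular-vein blood was drawn pre-dose and at 2, 5, 15 and 30 min and 1, 2, 3, 4, 8, 24, 48 and 72 h. Plasma was separated by centrifugation and stored at -70 °C. AUC was derived from the plasma concentration–time course.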

Rattus norvegicus [15] = assay: Anxiolytic activity against swin-stress-induced anxiety-like behavior in Sprague-Dawley rat assessed as increase in time spent in open arms at 10 mg/kg, po after 1 hr by plus-maze test; type: functional, organism-based; design: dose 10 mg/kg; how it was run: as §4
Rattus norvegicus [16] = assay: Anxiolytic activity against swin-stress-induced anxiety-like behavior in Sprague-Dawley rat assessed as increase in time spent in open arms at 3 mg/kg, po after 1 hr by plus-maze test; type: functional, organism-based; design: dose 3 mg/kg; how it was run: as §4

Structure (SMILES)	IC50 [1] [nM]	IC50 [2] [nM]	further results
CCC(CC)c1cc(C)n2nc(-c3cnc(N(C)C)cc3C)c(C)cc12	7.4	11.5	
CCC(CC)c1cc(C)n2nc(-c3cnc(OC(F)F)cc3C)n(C)c(=O)c12		3.2	half-life [3]: 2.4 h; bioavailability [4]: 13.5%; AUC(0-inf) [5]: 70.2 ng·h/mL; Cmax [6]: 21.5 ng/mL; IC50 [7]: 8.4 nM; Tmax [8]: 1 h; Vd [9]: 2.95 L/kg; EC50 [10]: 2.6 nM; clearance [11]: 34.7 mL/min/kg; Activity (Rattus norvegicus [12]): Dose-dependent effect; half-life [13]: 4.3 h; AUC(0-inf) [14]: 518 ng·h/mL; Activity (Rattus norvegicus [15]): Active
COc1cc(C)c(-c2nn3c(C)cc(C(C)C)c3c(=O)n2C)c(C)c1	13.1	4.5	
CCOc1ccc(-c2nn3c(C)cc(C(CC)CC)c3cc2C)c(CC)c1	13.4	6.9	
CCC(CC)c1cc(C)n2nc(-c3c(C)cc(OC)cc3C)n(C)c(=O)c12	2	0.6	
CCc1cc(OC)c(OC)cc1-c1nn2c(C)cc(C(CC)CC)c2cc1C	8.9	1.9	
CCC(C)c1cc(C)n2nc(-c3ccc(OC)cc3C)n(C)c(=O)c12 (centres undefined)	5	2.4	
CCC(CC)c1cc(C)n2nc(-c3cc(C)c(C)cc3C)c(C)cc12	16.6	3.3	
CCC(CC)c1nc(C)c2nc(-c3ccc(OC)cc3C)c(C)cn12	311		
CCC(CC)c1cc(C)n2nc(-c3ccc(C)cc3C)c(C)cc12	11.6	1.8	
CCC(CC)c1cc(C)n2nc(-c3ccc(N(C)C)nc3C)n(C)c(=O)c12	7.8	5.5	
CCC(C)c1cc(C)n2nc(-c3c(C)cc(OC)cc3C)n(C)c(=O)c12 (centres undefined)	4.2	3.5	
CCC(CC)c1cc(C)n2nc(-c3ccc(OC(F)F)nc3C)n(C)c(=O)c12	4.5	0.3	
CCC(C)c1cc(C)n2nc(-c3ccc(N(C)C)nc3C)n(C)c(=O)c12 (centres undefined)	81.2	36.5	
Cc1nc(N(C)C)ccc1-c1nn2c(C)cc(C(C)C)c2c(=O)n1C	131		
CCC(CC)c1cc(C)n2nc(-c3cc4c(cc3C)OCO4)c(C)cc12	18.3	2.5	
CCC(CC)c1nc(C)n2nc(-c3ccc(OC)cc3C)c(C)cc12	122	566	
CCC(CC)c1cc(C)n2nc(-c3ccc(OC)nc3C)n(C)c(=O)c12	3.8	1.1	
CCC(CC)c1cc(C)n2nc(-c3cnc(OC)cc3C)n(C)c(=O)c12	8.6	17.2	
CCC(CC)c1cc(C)n2nc(-c3ccc(OC)cc3C)c(C)cc12		4.9	Activity (Rattus norvegicus [16]): Active

More lines, main results first:

IC50 [1] [nM]	IC50 [2] [nM]	Structure (SMILES)	further results
5.7	3.7	CCC(CC)c1cc(C)n2nc(-c3ccc(OC)cc3C)n(C3CC3)c(=O)c12	
9.7	1.2	CCC(CC)c1cc(C)n2nc(-c3ccc(OC)cc3C)n(CC)c(=O)c12	
2.6	1.7	CCC(CC)c1cc(C)n2nc(-c3ccc(OC)cc3C)n(C)c(=O)c12	
4.4	3.5	CCC(CC)c1cc(C)n2nc(-c3ccc(OC)cc3Cl)n(CCO)c(=O)c12	
19.2	5.1	CCC(CC)c1cc(C)n2nc(-c3ccc(OC)cc3C)n(C(C)C)c(=O)c12	
	4.2	CCC(CC)c1cc(C)n2nc(-c3ccc(OC)cc3C)n(CCO)c(=O)c12	
111	47.2	CCC(CC)c1cc(C)n2nc(-c3ccc(OC)cc3C)n(CC(C)C)c(=O)c12	
4.9	1.1	CCC(C)c1cc(C)n2nc(-c3ccc(OC)cc3Cl)n(C)c(=O)c12 (centres undefined)	
3.3	5	CCC(CC)c1cc(C)n2nc(-c3ccc(OC)cc3C)n(CC3CC3)c(=O)c12	
5.9	1	CCC(CC)c1cc(C)n2nc(-c3ccc(OC)cc3Cl)n(C3CC3)c(=O)c12	
8.7	7.4	COc1ccc(-c2nn3c(C)cc(C(C)C)c3c(=O)n2C)c(Cl)c1	
3.8	1.2	CCC(CC)c1cc(C)n2nc(-c3ccc(OC)cc3Cl)n(C)c(=O)c12	
4.6	0.7	CCC(CC)c1cc(C)n2nc(-c3ccc(OC)cc3Cl)n(CC)c(=O)c12	
149	688	CCC(CC)c1cc(C)n2nc(-c3ccc(OC)cc3C)[nH]c(=O)c12	
14.3	4	CCC(CC)c1cc(C)n2nc(-c3ccc(OC)cc3Cl)[nH]c(=O)c12	
